A1 inh: inhibitors of the anti-apoptotic protein A1, read as caspase activation | MEF A1-2A-BIM cells, Caspase-Glo 3/7 luminescence, 3 h; percent of clofoctol response, vehicle zero | caspase activation, % (no concentration beside the values) | 330,000 tested, 0.066% active | AID 2462;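 active = over half of replicate activation scores above 10%, or exactly half above 10 with the replicate mean above 10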
UPR XBP1 act: adaptive UPR (XBP1) activation | CHO-XBP1 luciferase reporter, IRE1-XBP1 UPR activation, luminescence; percent of tunicamycin response, DMSO as zero | activation, % at 20 µM | 330,000 tested, 0.33% active;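 active = versus positive control, 20 µM dose yields 30% or more activation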
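Assay system: CHO-XBP1 luciferase reporter cells; Schedule: 6 h treatment, 37 °C; Detection: glow luminescence from Steady-Glo reagent; Benchmarks: high control tunicamycin 10 µg/mL final, low control DMSO vehicle only.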
UPR CHOP act: apoptotic UPR (CHOP) activation; 330,000 tested, 0.34% active; CHO-CHOP luciferase reporter, luminescence; percent of tunicamycin response over DMSO baseline; activation, % at 10 µM;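 active = at 10 µM dose, activation of 40% or more, normalized to positive control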
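Assay system: CHO cells with stable CHOP pathway luciferase reporter; Buffer or medium: F12 plus 10% serum; Times: 16-18 h cell attachment, then 6 h compound exposure, 37 °C; Signal: luciferase luminescence; Read-out basis: percent activation relative to tunicamycin control; Control set: tunicamycin high control, DMSO low control.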
CHOP inhibitor: blocks CHOP induction under ER stress; CHO-K1 CHOP-promoter luciferase, tunicamycin-induced, 15-18 h; inhibition, % at 10 µM; 220,000 tested, 3.8% active;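 active = compounds that reduced the stress-induced luciferase reporter signal by more than about 70% of percent inhibition, limit read from the data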
CHOP inh conf: confirmation of CHOP induction inhibitors; shares compounds with CHOP inhibitor; inhibition, % at 10 µM; AID 504437; CHO-CHOP promoter luciferase reporter, tunicamycin-induced, luminescence; 2,100 tested, 45% active;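 active = mean of three repeat readings of reporter signal inhibition above a set limit, cut at about 70% in these data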
Each line names hits and unclear results; the compound was inactive in the other large screens (follow-up assays come after a bar, where shown). Shown is part of a subset that was picked to be rich in hits.

CCc1ccc2c(c1)/C(=C/C(=O)c1cccs1)C(=O)N2	CHOP inhibitor 109 | CHOP inh conf inactive
O=C1ON=C(c2ccccc2)/C1=C/c1ccco1	CHOP inhibitor 104 | CHOP inh conf inactive
CCOC(=O)c1c(CC(C)C)csc1NC=O	CHOP inhibitor 99 | CHOP inh conf inactive
O=C(Nc1nnc(CC2=CCCCC2)s1)Nc1ccccc1F	CHOP inhibitor 98 | CHOP inh conf inactive
CN1CC=C2C(C#N)=C(N)C(C#N)(C#N)[C@H](c3ccoc3)[C@H]2C1	none
Cc1cccc(-c2onc3ccc(C4(C)OCCO4)cc23)c1	CHOP inhibitor 106 | CHOP inh conf inactive
O=C(O)CC/C(=C\c1ccccc1[N+](=O)[O-])c1nc2ccccc2s1	none
C=C1C(=O)O[C@@H]2C[C@@H](C)[C@@H]3C=CC(=O)[C@@]3(C)[C@@H](OC(C)=O)[C@H]12	CHOP inhibitor 107 | CHOP inh conf 120
CCCN1C(=O)C(=O)c2cc(Cl)ccc21	none (no result: CHOP inhibitor)
CCOC(=O)c1c(C)oc2c1C(=O)c1ccccc1C2=O	none
C=CCn1c(SCC(=O)c2[nH]c(C)c(C(=O)OC)c2C)nc2scc(-c3ccc(OC)c(OC)c3)c2c1=O	CHOP inhibitor 102 (no result: UPR XBP1 act, UPR CHOP act) | CHOP inh conf 120
COc1ccc(Nc2nc(N)c([N+](=O)[O-])c(NCCO)n2)cc1	none
O=C(COC(=O)/C=C/c1cccc(Br)c1)NCCC1=CCCCC1	CHOP inhibitor 96 | CHOP inh conf inactive
c1ccc(CN2CCC(Nc3nc(-c4ccccc4)nc4ccccc34)CC2)cc1	CHOP inhibitor 102 | CHOP inh conf inactive
CCCN(C(=O)CSc1ccccc1C(=O)O)C1CCS(=O)(=O)C1 (stereo not given)	none (no result: CHOP inhibitor)
Cc1cc(Br)c2c(c1)/C(=C/C(=O)c1cccs1)C(=O)N2	CHOP inhibitor 99 | CHOP inh conf 80
Cc1cccc(Nc2nc(N)c([N+](=O)[O-])c(N3CC(C)CC(C)C3)n2)c1 (stereo not given)	CHOP inhibitor 103 | CHOP inh conf 118
CCOc1ccccc1-c1nc(-c2ccc(NC(=O)Cc3ccccc3OC)cc2)no1	none
N#C/C(=C/c1ccc(N2CCCCCC2)o1)c1cccc(F)c1	CHOP inhibitor 104 | CHOP inh conf inactive
CCn1cc(CN2CCc3c([nH]c4ccccc34)C2c2cccc(OC)c2)c(C)n1 (stereo not given)	none
O=C(COc1ccccc1)Nc1sc2c(c1C(=O)NCc1cccnc1)CCCC2	CHOP inhibitor 98 | CHOP inh conf inactive
CN(C)c1ccc(S(=O)(=O)N2CCC(Cc3ccccc3)CC2)cn1	none (no result: CHOP inhibitor)
O=S1(=O)c2ccccc2N=NN1Cc1ccc(Cl)cc1	CHOP inhibitor 109 | CHOP inh conf inactive
CCCCCCCCCCCCCCCC[n+]1cccc2ccccc21	CHOP inhibitor 106 | CHOP inh conf 120
COc1ccccc1Nc1nc(NCC(C)C)nc(N)c1[N+](=O)[O-]	CHOP inhibitor 101 | CHOP inh conf inactive
CCOC(=O)c1c(N2C(=O)C=CC2=O)sc(C)c1C	CHOP inhibitor 109 | CHOP inh conf inactive
Cc1ccc(Cl)cc1NC(=O)CCC(=O)Nc1cc(Cl)ccc1C	CHOP inhibitor 100 | CHOP inh conf inactive
O=C(NCC(O)c1ccccc1)c1cccs1 (stereo not given)	none (no result: CHOP inhibitor)
CCCn1c(SCCc2ccccc2)nc2c1c(=O)[nH]c(=O)n2C	none
CC1=CC(C)(C)n2c(O)c(N=N)c3c(C)c(C)cc1c32	CHOP inhibitor 98 | CHOP inh conf inactive
CCN(c1ccccc1)S(=O)(=O)c1cc(NC(=O)CN2CCN(C)CC2)ccc1Cl	none (no result: CHOP inhibitor)
O=C(CNC(=O)c1sc2ccccc2c1Cl)NCc1cccc(C(F)(F)F)c1	none (no result: CHOP inhibitor)
O=C(Cc1ccccc1)Nc1cccc(N2C(=O)C=CC2=O)c1	CHOP inhibitor 109 (no result: UPR XBP1 act, UPR CHOP act) | CHOP inh conf 132
O=C(N=c1ccn(-c2nc3ccccc3nc2NS(=O)(=O)c2ccc(Cl)cc2)cc1)c1cccs1	CHOP inhibitor 98 | CHOP inh conf inactive
COc1ccc(/C=C2/C(=O)ON=C2c2ccccc2)cc1OC	CHOP inhibitor 105 | CHOP inh conf 104
CCOC(=O)C1(Cc2ccccc2)C(=O)N(CCCN(C)C)c2ccccc21 (stereo not given)	none (no result: CHOP inhibitor)
N#CC(C(=O)Nc1ccccc1)=C1CCCCC1	none
CCOC(=O)c1[nH]c2ccc(Cl)cc2c1-c1ccccc1	CHOP inhibitor 97 | CHOP inh conf 120
COc1ccc(C(=O)[C@@H]2CC[C@](C)(C(=O)O)C2(C)C)cc1	none (no result: CHOP inhibitor)
COc1ccc(-c2c3c(cc4ncn(Cc5ccccc5)c24)COC3=O)cc1	none (no result: CHOP inhibitor)
COC(=O)[C@]1(Cc2ccccc2)N[C@H](CN(C)C(C)=O)[C@@H]2C(=O)N(Cc3ccccc3)C(=O)[C@@H]21	none (no result: A1 inh, CHOP inhibitor)
Cc1cc(-c2ccccc2)n(-c2cc(N/N=C/c3ccccc3O)ncn2)n1	CHOP inhibitor 102 (no result: UPR XBP1 act, UPR CHOP act) | CHOP inh conf inactive
NNC(=O)CSc1cccc2cccnc12	none
COc1cc(OC)c(OC)cc1/C=N/Nc1ncnc2c1[nH]c1ccccc12	CHOP inhibitor 104 | CHOP inh conf 72
N#Cc1ccc(CN2CCN(C(=O)CN3C(=O)NC4(CCCC4)C3=O)CC2)cc1	none (no result: A1 inh, CHOP inhibitor)
O=C(Nc1nnc(COc2ccccc2F)s1)Nc1ccccc1F	CHOP inhibitor 99 | CHOP inh conf inactive
CCOC(=O)c1c(-c2ccccc2)oc2ccc(O)c(CN3CCOCC3)c12	CHOP inhibitor 109 | CHOP inh conf 96
O=C(Nc1nnc(-c2ccccc2)s1)c1ccc(F)cc1	CHOP inhibitor 103 | CHOP inh conf inactive
O=C(CN1C(=O)c2ccccc2S1(=O)=O)c1ccc2c(c1)OCCCO2	CHOP inhibitor 104 | CHOP inh conf 121
O=C(CCl)Nc1cccc(S(=O)(=O)NC2=NCCC2)c1	none
O=S(=O)(Nc1cccc2c1CCCC2)c1cccc(C(F)(F)F)c1	CHOP inhibitor 107 | CHOP inh conf 120
Cc1ccccc1CS(=O)(=O)c1nnc([C@H](CC(C)C)NC(=O)OC(C)(C)C)o1	CHOP inhibitor 108 | CHOP inh conf 123
CCOc1ccc2nc(SCC(=O)Nc3ccc4c(c3)OCCO4)[nH]c2c1	none
CCOC(=O)Oc1ccc2oc(C)c(C(=O)OCCOC)c2c1	none (no result: A1 inh)
O=C(OC1CCN(c2ncc(C(F)(F)F)cc2Cl)CC1)c1ccc(Cl)cc1	none
Cc1cc(OCC(=O)N(Cc2ccccc2)C2CCS(=O)(=O)C2)ccc1Cl (stereo not given)	none (no result: CHOP inhibitor)
CCOC(=O)C1=CNS(=O)(=O)NC1c1ccc(C(F)(F)F)cc1 (stereo not given)	none (no result: A1 inh, CHOP inhibitor)

From PubChem BioAssay
